The values below come from ChEMBL document CHEMBL1177722, “Computer-aided identification of Trypanosoma brucei uridine diphosphate galactose 4'-epimerase inhibitors: toward the development of novel therapies for African sleeping sickness” (J Med Chem, 2010).

The target of test [1] is T1, UDP-galactose 4-epimerase (Trypanosoma brucei, UniProt Q8T8E9).
T1 sequence (Q8T8E9 whole entry): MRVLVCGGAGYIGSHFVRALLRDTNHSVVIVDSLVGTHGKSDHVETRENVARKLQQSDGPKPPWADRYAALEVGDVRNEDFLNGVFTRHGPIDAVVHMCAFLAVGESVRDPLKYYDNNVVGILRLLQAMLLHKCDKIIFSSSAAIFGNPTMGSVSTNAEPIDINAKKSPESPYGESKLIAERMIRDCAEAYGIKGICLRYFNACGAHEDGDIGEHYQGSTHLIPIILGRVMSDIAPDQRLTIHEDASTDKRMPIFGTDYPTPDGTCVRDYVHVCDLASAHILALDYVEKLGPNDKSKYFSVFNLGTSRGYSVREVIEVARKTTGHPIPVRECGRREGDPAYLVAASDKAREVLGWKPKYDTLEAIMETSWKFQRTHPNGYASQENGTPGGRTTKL
The experiment in a line: Inhibition of hexahistidine-tagged Trypanosoma brucei UDP-galactose-4'epimerase expressed in Escherichia coli. In outline:
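Recombinant enzyme reacted with 100 μM UDP-Gal and 100 μM β-NAD+ (5 μg/mL enzyme, 1 mM Tris pH 7.6, 1% DMSO), with or without inhibitor (0.03-100 μM), at 37 °C for 30 min. Quenched with NaOH. UDP-Gal to UDP-Glc conversion followed by HPAEC, detection at 260 nm. IC50 from a four-parameter fit over three independent experiments.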

A further test has as its system Trypanosoma brucei. The experiment in a line: Antitrypanosomal activity against Trypanosoma brucei after 3 days by alamar blue assay. It is filed as functional, organism-based. The following applies: 72 h. Summed up: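 Cultured T. brucei seeded at 1 × 10^4 cells/ml in 384-well format, incubated with or without inhibitor (100 μM to 30 nM) for three days; viable cells then counted by Alamar Blue read-out; EC50 derived from the dose series.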

For the next test, the system named is MRC5. The test is described as follows: Cytotoxicity against human MRC5 cells after 3 days by alamar blue assay. To be noted: MRC5, 72 h. It is filed as cell-based. In outline: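 Cultured human MRC5 cells at 1 × 10^4 cells/ml in 384-well format, incubated with or without inhibitor over 100 μM to 30 nM for three days. Viable cell number then counted by Alamar blue.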
For orientation: Resazurin is reduced to fluorescent resorufin, in cell work by metabolically active cells.

In general, IC50 refers to the concentration that inhibits the measured activity by half. The low end stands for greater potency, the high end for weaker potency. As usually defined, the EC50 is the concentration needed to bring the measured effect to its halfway point. Low readings indicate greater potency, high ones weaker potency. The compound `O=C(O)c1ccccc1-c1ccccc1C(=O)Nc1ccc2c(c1)Cc1ccccc1-2` had an IC50 in test [1] of 4.6 µM. For the same compound, the EC50 with Trypanosoma brucei and with MRC5 was more than 50 µM in each case.

As to `O=C(O)c1ccccc1-c1ccccc1C(=O)Nc1ccc2c(c1)Cc1cc(F)ccc1-2`, 3.8 µM corresponded to half-maximal inhibition in test [1] (IC50). In addition, the EC50 with Trypanosoma brucei and in the test with MRC5 was more than 50 µM in each case.

`O=C(O)c1ccccc1-c1ccccc1C(=O)Nc1cc2c3ccccc3ccc2c2ccccc12` displayed a 50% inhibitory concentration (IC50) in test [1] of 2.6 µM. The EC50 with MRC5 is more than 50 µM.

The compound `O=C(O)c1ccccc1-c1ccccc1C(=O)Nc1ccc2c(c1)C(O)c1ccccc1-2` (centres undefined) showed a 50% inhibitory concentration (IC50) in test [1] of 6.8 µM. Besides, the EC50 in the test on Trypanosoma brucei and in the test on MRC5 was more than 50 µM each time.

Turning to `O=C(O)c1cc(Cl)ccc1-c1ccc(Cl)cc1C(=O)Nc1ccc2c(c1)Cc1ccccc1-2`, the concentration for half-maximal inhibition (IC50) in test [1] was determined as 3.3 µM. Besides, the concentration for a half-maximal effect (EC50) in the test on MRC5 was more than 50 µM.

`O=C(O)c1ccccc1-c1ccccc1C(=O)Nc1ccc2c(c1)nc(O)c1ccccc12` displayed a half-maximal inhibitory concentration (IC50) in test [1] of 3.6 µM. For the same compound, the EC50 with Trypanosoma brucei and in the test on MRC5 was more than 50 µM throughout.

In turn, `CCn1c2ccccc2c2cc(NC(=O)c3ccccc3-c3ccccc3C(=O)O)ccc21` yielded an IC50 in test [1] of 5.6 µM. Also, the EC50 with Trypanosoma brucei and with MRC5 was more than 50 µM each time.

The compound `O=C(O)c1ccccc1-c1ccccc1C(=O)Nc1ccc2c(c1)Cc1cc(NC(=O)c3ccccc3-c3ccccc3C(=O)O)ccc1-2` showed an IC50 in test [1] of 0.9 µM. The EC50 with Trypanosoma brucei and in the test with MRC5 was more than 50 µM throughout.

`O=C(O)c1ccccc1-c1ccccc1C(=O)Nc1ccc2c(c1)oc(=O)c1ccccc12` showed an IC50 in test [1] of 3.2 µM. The compound also gave a half-maximal effective concentration (EC50) in the test on MRC5 of more than 50 µM.

With `O=C(O)c1ccccc1-c1ccccc1C(=O)Nc1ccc2c(c1)-c1ccccc1C2`, the half-inhibitory concentration (IC50) in test [1] is 4.2 µM. Also, the concentration for a half-maximal effect (EC50) in the test with Trypanosoma brucei and in the test on MRC5 was more than 50 µM throughout.

`O=C(O)c1ccccc1-c1ccccc1C(=O)Nc1ccc2c(c1)C(=O)c1ccccc1-2` registered a half-inhibitory concentration (IC50) in test [1] of 2.8 µM. Besides, the concentration for a half-maximal effect (EC50) in the test on Trypanosoma brucei and in the test with MRC5 was more than 50 µM each time.

Compound `O=C(O)c1ccccc1-c1ccccc1C(=O)Nc1cccc2c1-c1ccccc1C2` had a concentration for half-maximal inhibition (IC50) in test [1] of 8 µM. The 50% effective concentration (EC50) in the test with Trypanosoma brucei and in the test with MRC5 was more than 50 µM in each case.

Regarding `O=C(O)c1cc(Cl)ccc1-c1ccc(Cl)cc1C(=O)NC1=CC2=C(CC1)c1c(Cl)cc(Cl)cc1C2`, in test [1], the half-maximal inhibitory concentration (IC50) was determined as 1.8 µM. Moreover, the figures for the concentration for a half-maximal effect (EC50) in the test with Trypanosoma brucei and with MRC5 were more than 50 µM and 35.2 µM, respectively.

For the compound `COC1C(OC(=O)c2ccc(C)[nH]2)C(O)C(Oc2ccc3c(O)c(NC(=O)c4ccc(O)c(CC=C(C)C)c4)c(=O)oc3c2Cl)OC1(C)C` (centres undefined), the half-inhibitory concentration (IC50) in test [1] was found to be 5 µM. Further, the figures for the EC50 in the test with Trypanosoma brucei and in the test with MRC5 were 4.4 µM and more than 50 µM, respectively.
